From ChEMBL document CHEMBL1125014, “Synthesis and structure-activity relationships of new 9-N-alkyl derivatives of 9(S)-erythromycylamine” (1990)
Values after ≈ are worked out from the molar mass of the structure shown.

Columns and labels:
Assay type in all cases: functional
[1] = test system: Staphylococcus epidermidis; assay: microbe, parasite or virus in culture
[2] = test system: Streptococcus pyogenes; assay: MIC value measured against streptococcus pyogenes C203
[3] = test system: Staphylococcus aureus; assay: MIC value measured against staphylococcus aureus X1
[4] = test system: Streptococcus pneumoniae; assay: MIC value measured against streptococcus pneumoniae Park1
[5] = test system: Staphylococcus aureus; assay: Effective dose against mice infected with Staphylococcus aureus after peroral administration (in vivo); details: in Mus musculus, po
[6] = test system: Haemophilus influenzae; assay: MIC value was measured against haemophilus influenzae.
Procedure, shortened: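 Susceptibility determined by standard agar-dilution method against a panel of bacterial strains.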

[7] = test system: Haemophilus influenzae; assay: MIC value was measured against haemophilus influenzae CL
[8] = test system: Streptococcus pyogenes; assay: Effective dose against mice infected with streptococcus pyogenes after peroral administration (in vivo); details: in Mus musculus, po
[9] = test system: Streptococcus pneumoniae; assay: Effective dose against mice infected with streptococcus pneumoniae after peroral administration (in vivo); details: in Mus musculus, po

| Structure (SMILES) | MIC [1] [µg/mL] | MIC [2] [µg/mL] | MIC [3] [µg/mL] | MIC [4] [µg/mL] | ED50 [5] [mg/kg] | MIC [6] [µg/mL] | MIC [7] [µg/mL] | ED50 [8] [mg/kg] | ED50 [9] [mg/kg] |
| --- | --- | --- | --- | --- | --- | --- | --- | --- | --- |
| CC[C@H]1OC(=O)[C@H](C)[C@@H](OC2CC(C)(OC)C(O)C(C)O2)[C@H](C)[C@@H](OC2OC(C)CC(N(C)C)C2O)[C@](C)(O)C[C@@H](C)[C@H](NCC2CCCCCCC2)[C@H](C)[C@@H](O)[C@]1(C)O (stereo partly specified) | 0.5 (≈ 0.582 µM) | 0.06 (≈ 0.0698 µM) | 1 (≈ 1.16 µM) |  |  |  |  |  |  |
| CC[C@H]1OC(=O)[C@H](C)[C@@H](OC2CC(C)(OC)C(O)C(C)O2)[C@H](C)[C@@H](OC2OC(C)CC(N(C)C)C2O)[C@](C)(O)C[C@@H](C)[C@H](NC2CCCC2)[C@H](C)[C@@H](O)[C@]1(C)O (stereo partly specified) | 0.5 (≈ 0.623 µM) | 0.06 (≈ 0.0747 µM) | 1 (≈ 1.25 µM) | 0.06 (≈ 0.0747 µM) | 46 | 2 (≈ 2.49 µM) | 2 (≈ 2.49 µM) | 4 | 4 |
| CC[C@H]1OC(=O)[C@H](C)[C@@H](OC2CC(C)(OC)C(O)C(C)O2)[C@H](C)[C@@H](OC2OC(C)CC(N(C)C)C2O)[C@](C)(O)C[C@@H](C)C(=O)[C@H](C)[C@@H](O)[C@H]1C (stereo partly specified) | 0.25 (≈ 0.348 µM) | 0.03 (≈ 0.0418 µM) | 0.25 (≈ 0.348 µM) |  |  |  | 4 (≈ 5.57 µM) |  |  |
| CC[C@H]1OC(=O)[C@H](C)[C@@H](OC2CC(C)(OC)C(O)C(C)O2)[C@H](C)[C@@H](OC2OC(C)CC(N(C)C)C2O)[C@](C)(O)C[C@@H](C)[C@H](N(C)C)[C@H](C)[C@@H](O)[C@]1(C)O (stereo partly specified) | 2 (≈ 2.62 µM) | 0.25 (≈ 0.328 µM) | 4 (≈ 5.24 µM) |  | > 44 | 2 (≈ 2.62 µM) | 2 (≈ 2.62 µM) | 22 | 44 |
| CC[C@H]1OC(=O)[C@H](C)[C@@H](OC2CC(C)(OC)C(O)C(C)O2)[C@H](C)[C@@H](OC2OC(C)CC(N(C)C)C2O)[C@](C)(O)C[C@@H](C)[C@H](NC(C)CCCN(CC)CC)[C@H](C)[C@@H](O)[C@]1(C)O (stereo partly specified) | 2 (≈ 2.28 µM) | 0.5 (≈ 0.571 µM) | 2 (≈ 2.28 µM) | 0.5 (≈ 0.571 µM) | 41 | 8 (≈ 9.13 µM) | 8 (≈ 9.13 µM) | 31 | 18 |
| CC[C@H]1OC(=O)[C@H](C)[C@@H](OC2CC(C)(OC)C(O)C(C)O2)[C@H](C)[C@@H](OC2OC(C)CC(N(C)C)C2O)[C@](C)(O)C[C@@H](C)[C@H](NCCCCCO)[C@H](C)[C@@H](O)[C@]1(C)O (stereo partly specified) | 0.5 (≈ 0.609 µM) | 0.008 (≈ 0.00974 µM) | 0.5 (≈ 0.609 µM) | 0.008 (≈ 0.00974 µM) | > 50 | 2 (≈ 2.44 µM) | 2 (≈ 2.44 µM) | 43 | > 50 |
| CCCCCCN[C@@H]1[C@H](C)[C@@H](O)[C@](C)(O)[C@@H](CC)OC(=O)[C@H](C)[C@@H](OC2CC(C)(OC)C(O)C(C)O2)[C@H](C)[C@@H](OC2OC(C)CC(N(C)C)C2O)[C@](C)(O)C[C@H]1C (stereo partly specified) | 0.25 (≈ 0.305 µM) | 0.12 (≈ 0.146 µM) | 1 (≈ 1.22 µM) | 0.008 (≈ 0.00977 µM) | 39 | 4 (≈ 4.88 µM) | 4 (≈ 4.88 µM) | 18 | 14 |
| CC[C@H]1OC(=O)[C@H](C)[C@@H](OC2CC(C)(OC)C(O)C(C)O2)[C@H](C)[C@@H](OC2OC(C)CC(N(C)C)C2O)[C@](C)(O)C[C@@H](C)[C@H](NCCCC#N)[C@H](C)[C@@H](O)[C@]1(C)O (stereo partly specified) | 1 (≈ 1.25 µM) | 1 (≈ 1.25 µM) | 1 (≈ 1.25 µM) |  | 36 | 2 (≈ 2.49 µM) | 2 (≈ 2.49 µM) | 21 | 29 |
| CCCCCN[C@@H]1[C@H](C)[C@@H](O)[C@](C)(O)[C@@H](CC)OC(=O)[C@H](C)[C@@H](OC2CC(C)(OC)C(O)C(C)O2)[C@H](C)[C@@H](OC2OC(C)CC(N(C)C)C2O)[C@](C)(O)C[C@H]1C (stereo partly specified) | 0.5 (≈ 0.621 µM) | 0.06 (≈ 0.0745 µM) | 0.5 (≈ 0.621 µM) | 0.015 (≈ 0.0186 µM) | 25 | 1 (≈ 1.24 µM) | 1 (≈ 1.24 µM) | 9 | 14 |
| CCN[C@@H]1[C@H](C)[C@@H](O)[C@](C)(O)[C@@H](CC)OC(=O)[C@H](C)[C@@H](OC2CC(C)(OC)C(O)C(C)O2)[C@H](C)[C@@H](OC2OC(C)CC(N(C)C)C2O)[C@](C)(O)C[C@H]1C (stereo partly specified) | 1 (≈ 1.31 µM) | 0.12 (≈ 0.157 µM) | 1 (≈ 1.31 µM) | 0.03 (≈ 0.0393 µM) | 23 | 1 (≈ 1.31 µM) | 1 (≈ 1.31 µM) | 13 | 13 |
| CCCCN[C@@H]1[C@H](C)[C@@H](O)[C@](C)(O)[C@@H](CC)OC(=O)[C@H](C)[C@@H](OC2CC(C)(OC)C(O)C(C)O2)[C@H](C)[C@@H](OC2OC(C)CC(N(C)C)C2O)[C@](C)(O)C[C@H]1C (stereo partly specified) | 0.25 (≈ 0.316 µM) | 0.06 (≈ 0.0758 µM) | 0.25 (≈ 0.316 µM) | 0.015 (≈ 0.019 µM) | 15 | 1 (≈ 1.26 µM) | 1 (≈ 1.26 µM) | 13 | 13 |
